Reference: ChEMBL document CHEMBL1137011, “Antagonists of the calcium receptor I. Amino alcohol-based parathyroid hormone secretagogues” (J Med Chem, 2009)
Activity calls are given as the source filed them. The rule behind the calls is not given here.

Experiments:
[1] = Antagonist activity at human calcium receptor 1 expressed in HEK293 4.0-7 cells assessed as inhibition of extracellular calcium-induced increase in intracellular calcium level by FLIPR assay; type: functional, cell-based
Summary of the method: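 HEK293 cells stably expressing human CaR, seeded 15K cells/well and grown 48 h at 37 °C. Loaded 45 min at 37 °C with Fluo4 (2 µM final) and probenecid (2.5 mM final) in HBSS with 0.75 mM Ca. Compound (top 25 µM final) was added 5 min at room temperature, then EC80 CaCl challenge, with FLIPR fluorescence read for 65 s.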

[2] = molecular target: T1, Extracellular calcium-sensing receptor (Homo sapiens, UniProt P41180); assay: Binding affinity to human parathyroid calcium receptor 1 expressed in HEK293 4.0-7 cells by radioligand binding assay; type: cell-based
T1 sequence (P41180 whole entry): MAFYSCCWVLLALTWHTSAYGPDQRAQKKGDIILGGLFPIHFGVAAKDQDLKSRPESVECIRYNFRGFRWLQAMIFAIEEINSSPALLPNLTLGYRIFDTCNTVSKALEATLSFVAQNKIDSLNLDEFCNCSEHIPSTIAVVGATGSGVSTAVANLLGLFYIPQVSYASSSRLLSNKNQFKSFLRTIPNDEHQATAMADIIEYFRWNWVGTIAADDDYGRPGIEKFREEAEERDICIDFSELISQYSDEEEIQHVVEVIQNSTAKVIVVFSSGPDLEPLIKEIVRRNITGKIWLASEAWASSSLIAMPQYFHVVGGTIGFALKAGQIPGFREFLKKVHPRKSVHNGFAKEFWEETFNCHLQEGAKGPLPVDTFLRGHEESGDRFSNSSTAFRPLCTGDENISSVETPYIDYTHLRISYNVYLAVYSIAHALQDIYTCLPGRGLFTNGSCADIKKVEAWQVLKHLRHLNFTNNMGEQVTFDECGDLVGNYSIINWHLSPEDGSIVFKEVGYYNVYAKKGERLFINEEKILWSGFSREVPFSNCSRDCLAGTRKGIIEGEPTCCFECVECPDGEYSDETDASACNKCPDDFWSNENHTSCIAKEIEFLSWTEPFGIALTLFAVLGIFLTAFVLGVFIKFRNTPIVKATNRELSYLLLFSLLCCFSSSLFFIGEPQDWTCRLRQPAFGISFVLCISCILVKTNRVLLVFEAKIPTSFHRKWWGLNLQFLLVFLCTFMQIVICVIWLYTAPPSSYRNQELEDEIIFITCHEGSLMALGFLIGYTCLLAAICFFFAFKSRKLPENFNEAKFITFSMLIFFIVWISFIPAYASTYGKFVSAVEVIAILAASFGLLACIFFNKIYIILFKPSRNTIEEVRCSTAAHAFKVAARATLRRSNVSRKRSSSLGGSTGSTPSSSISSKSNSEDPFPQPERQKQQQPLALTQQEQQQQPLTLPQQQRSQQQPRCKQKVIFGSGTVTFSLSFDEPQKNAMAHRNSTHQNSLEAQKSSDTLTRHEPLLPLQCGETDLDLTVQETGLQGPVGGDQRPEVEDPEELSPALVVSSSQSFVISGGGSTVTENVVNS
Summary of the method: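 Membranes from HEK293 4.0-7 cells stably expressing human CaR (4-10 µg) in 50 mM Tris-HCl pH 7.4, 1 mM EDTA, 3 mM MgCl2, 0.1% gelatin, 10% EtOH. Incubated with 2 nM 3H antagonist or 3H calcimimetic ligand for 30 min at 4 °C, then filtered onto PEI-treated GF/C and counted by scintillation. Nonspecific binding taken with 100-fold excess of unlabeled homologous ligand.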

[3] = molecular target: Beta-3 adrenergic receptor (Homo sapiens, UniProt P13945); assay: Binding affinity to beta3 adrenoceptor
Sequence of Beta-3 adrenergic receptor (P13945 whole entry): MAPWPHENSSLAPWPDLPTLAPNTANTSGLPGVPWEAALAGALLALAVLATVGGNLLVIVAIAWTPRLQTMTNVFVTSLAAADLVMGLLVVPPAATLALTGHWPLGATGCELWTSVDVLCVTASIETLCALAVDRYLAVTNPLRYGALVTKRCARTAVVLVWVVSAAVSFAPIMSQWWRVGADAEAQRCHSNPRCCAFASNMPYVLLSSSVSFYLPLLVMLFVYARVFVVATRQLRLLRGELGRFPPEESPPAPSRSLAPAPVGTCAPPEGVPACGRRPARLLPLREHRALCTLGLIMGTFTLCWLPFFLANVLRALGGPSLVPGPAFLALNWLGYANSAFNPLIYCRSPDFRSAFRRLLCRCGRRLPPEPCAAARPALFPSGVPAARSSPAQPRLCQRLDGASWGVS

[4] = molecular target: Beta-2 adrenergic receptor (Homo sapiens, UniProt P07550); assay: Binding affinity to beta2 adrenoceptor
Sequence of Beta-2 adrenergic receptor (P07550 whole entry): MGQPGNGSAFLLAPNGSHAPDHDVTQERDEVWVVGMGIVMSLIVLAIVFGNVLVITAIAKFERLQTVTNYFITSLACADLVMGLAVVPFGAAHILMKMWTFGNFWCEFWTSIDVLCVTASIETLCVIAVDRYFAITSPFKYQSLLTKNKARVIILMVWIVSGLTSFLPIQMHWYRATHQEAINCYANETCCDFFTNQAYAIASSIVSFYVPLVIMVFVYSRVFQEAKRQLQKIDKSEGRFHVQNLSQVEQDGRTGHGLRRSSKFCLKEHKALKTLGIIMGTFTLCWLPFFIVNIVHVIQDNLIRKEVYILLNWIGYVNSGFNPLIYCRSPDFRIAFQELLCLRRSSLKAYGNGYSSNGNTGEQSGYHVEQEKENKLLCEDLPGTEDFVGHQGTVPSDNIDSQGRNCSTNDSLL

[5] = molecular target: Sodium-dependent dopamine transporter (Homo sapiens, UniProt Q01959); assay: Binding affinity to dopamine transporter
Sequence of Sodium-dependent dopamine transporter (Q01959 whole entry): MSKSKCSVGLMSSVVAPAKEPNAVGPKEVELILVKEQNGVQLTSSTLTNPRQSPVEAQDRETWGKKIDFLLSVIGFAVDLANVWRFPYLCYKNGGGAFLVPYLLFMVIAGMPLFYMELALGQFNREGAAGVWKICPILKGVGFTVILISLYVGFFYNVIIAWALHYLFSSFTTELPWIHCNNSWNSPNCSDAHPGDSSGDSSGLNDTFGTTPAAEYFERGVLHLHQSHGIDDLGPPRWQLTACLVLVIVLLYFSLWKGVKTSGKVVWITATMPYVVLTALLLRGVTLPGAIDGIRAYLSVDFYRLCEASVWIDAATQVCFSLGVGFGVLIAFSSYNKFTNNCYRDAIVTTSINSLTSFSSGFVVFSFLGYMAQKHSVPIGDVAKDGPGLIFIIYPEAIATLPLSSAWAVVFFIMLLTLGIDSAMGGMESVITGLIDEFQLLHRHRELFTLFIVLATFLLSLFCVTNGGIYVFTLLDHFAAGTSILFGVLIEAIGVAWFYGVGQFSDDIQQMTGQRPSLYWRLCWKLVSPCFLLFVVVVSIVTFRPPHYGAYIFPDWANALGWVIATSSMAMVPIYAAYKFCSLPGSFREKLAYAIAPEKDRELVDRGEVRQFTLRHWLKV

[6] = molecular target: Sodium-dependent serotonin transporter (Homo sapiens, UniProt P31645); assay: Binding affinity to serotonin transporter
Sequence of Sodium-dependent serotonin transporter (P31645 whole entry): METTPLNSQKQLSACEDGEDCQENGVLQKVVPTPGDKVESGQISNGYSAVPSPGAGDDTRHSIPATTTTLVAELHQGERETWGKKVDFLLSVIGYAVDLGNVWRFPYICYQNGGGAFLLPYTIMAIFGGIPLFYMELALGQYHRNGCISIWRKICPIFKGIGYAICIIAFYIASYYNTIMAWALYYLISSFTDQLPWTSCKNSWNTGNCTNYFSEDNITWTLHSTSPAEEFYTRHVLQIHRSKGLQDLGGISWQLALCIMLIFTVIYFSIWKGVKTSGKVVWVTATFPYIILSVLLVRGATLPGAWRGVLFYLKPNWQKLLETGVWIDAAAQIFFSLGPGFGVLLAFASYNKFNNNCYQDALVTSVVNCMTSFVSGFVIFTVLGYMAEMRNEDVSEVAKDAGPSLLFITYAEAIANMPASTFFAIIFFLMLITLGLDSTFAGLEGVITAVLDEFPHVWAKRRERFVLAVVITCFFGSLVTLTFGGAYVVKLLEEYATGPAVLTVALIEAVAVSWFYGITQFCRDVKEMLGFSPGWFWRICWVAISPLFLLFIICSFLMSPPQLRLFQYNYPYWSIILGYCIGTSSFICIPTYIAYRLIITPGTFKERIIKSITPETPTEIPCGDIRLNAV

[7] = molecular target: Sodium-dependent noradrenaline transporter (Homo sapiens, UniProt P23975); assay: Binding affinity to norepinephrine transporter
Sequence of Sodium-dependent noradrenaline transporter (P23975 whole entry): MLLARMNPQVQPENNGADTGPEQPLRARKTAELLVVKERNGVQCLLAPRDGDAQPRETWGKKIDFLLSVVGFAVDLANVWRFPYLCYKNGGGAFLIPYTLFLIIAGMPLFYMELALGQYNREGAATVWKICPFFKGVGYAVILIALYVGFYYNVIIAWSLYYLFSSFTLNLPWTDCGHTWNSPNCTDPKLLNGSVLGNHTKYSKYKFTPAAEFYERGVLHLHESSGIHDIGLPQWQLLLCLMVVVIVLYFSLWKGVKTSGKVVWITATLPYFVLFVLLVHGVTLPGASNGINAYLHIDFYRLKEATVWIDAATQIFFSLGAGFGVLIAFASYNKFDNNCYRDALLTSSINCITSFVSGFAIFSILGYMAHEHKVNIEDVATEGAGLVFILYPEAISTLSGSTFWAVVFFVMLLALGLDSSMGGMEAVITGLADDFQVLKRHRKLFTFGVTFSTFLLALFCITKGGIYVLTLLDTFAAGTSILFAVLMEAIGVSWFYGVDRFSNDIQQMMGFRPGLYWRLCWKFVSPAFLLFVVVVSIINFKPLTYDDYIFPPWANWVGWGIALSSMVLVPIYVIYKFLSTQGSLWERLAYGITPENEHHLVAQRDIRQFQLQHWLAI

[8] = molecular target: Cytochrome P450 2D6 (Homo sapiens, UniProt P10635); assay: Binding affinity to CYP2D6; type: ADME
Sequence of Cytochrome P450 2D6 (P10635 whole entry): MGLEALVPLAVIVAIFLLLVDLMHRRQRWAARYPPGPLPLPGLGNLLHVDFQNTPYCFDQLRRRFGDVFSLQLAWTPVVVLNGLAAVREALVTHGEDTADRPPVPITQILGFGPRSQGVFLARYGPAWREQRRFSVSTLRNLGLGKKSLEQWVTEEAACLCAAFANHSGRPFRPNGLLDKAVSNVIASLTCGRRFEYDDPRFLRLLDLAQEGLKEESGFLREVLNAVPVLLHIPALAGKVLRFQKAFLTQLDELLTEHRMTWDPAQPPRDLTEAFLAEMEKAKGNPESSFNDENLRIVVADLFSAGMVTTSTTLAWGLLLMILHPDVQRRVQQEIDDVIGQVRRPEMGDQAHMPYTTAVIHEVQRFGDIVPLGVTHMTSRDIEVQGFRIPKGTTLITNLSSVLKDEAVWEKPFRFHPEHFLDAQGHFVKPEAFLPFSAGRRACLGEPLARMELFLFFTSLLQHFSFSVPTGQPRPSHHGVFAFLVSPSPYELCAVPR

[9] = molecular target: Voltage-gated inwardly rectifying potassium channel KCNH2 (Homo sapiens, UniProt Q12809); assay: Binding affinity to human ERG
Sequence of Voltage-gated inwardly rectifying potassium channel KCNH2 (Q12809 whole entry): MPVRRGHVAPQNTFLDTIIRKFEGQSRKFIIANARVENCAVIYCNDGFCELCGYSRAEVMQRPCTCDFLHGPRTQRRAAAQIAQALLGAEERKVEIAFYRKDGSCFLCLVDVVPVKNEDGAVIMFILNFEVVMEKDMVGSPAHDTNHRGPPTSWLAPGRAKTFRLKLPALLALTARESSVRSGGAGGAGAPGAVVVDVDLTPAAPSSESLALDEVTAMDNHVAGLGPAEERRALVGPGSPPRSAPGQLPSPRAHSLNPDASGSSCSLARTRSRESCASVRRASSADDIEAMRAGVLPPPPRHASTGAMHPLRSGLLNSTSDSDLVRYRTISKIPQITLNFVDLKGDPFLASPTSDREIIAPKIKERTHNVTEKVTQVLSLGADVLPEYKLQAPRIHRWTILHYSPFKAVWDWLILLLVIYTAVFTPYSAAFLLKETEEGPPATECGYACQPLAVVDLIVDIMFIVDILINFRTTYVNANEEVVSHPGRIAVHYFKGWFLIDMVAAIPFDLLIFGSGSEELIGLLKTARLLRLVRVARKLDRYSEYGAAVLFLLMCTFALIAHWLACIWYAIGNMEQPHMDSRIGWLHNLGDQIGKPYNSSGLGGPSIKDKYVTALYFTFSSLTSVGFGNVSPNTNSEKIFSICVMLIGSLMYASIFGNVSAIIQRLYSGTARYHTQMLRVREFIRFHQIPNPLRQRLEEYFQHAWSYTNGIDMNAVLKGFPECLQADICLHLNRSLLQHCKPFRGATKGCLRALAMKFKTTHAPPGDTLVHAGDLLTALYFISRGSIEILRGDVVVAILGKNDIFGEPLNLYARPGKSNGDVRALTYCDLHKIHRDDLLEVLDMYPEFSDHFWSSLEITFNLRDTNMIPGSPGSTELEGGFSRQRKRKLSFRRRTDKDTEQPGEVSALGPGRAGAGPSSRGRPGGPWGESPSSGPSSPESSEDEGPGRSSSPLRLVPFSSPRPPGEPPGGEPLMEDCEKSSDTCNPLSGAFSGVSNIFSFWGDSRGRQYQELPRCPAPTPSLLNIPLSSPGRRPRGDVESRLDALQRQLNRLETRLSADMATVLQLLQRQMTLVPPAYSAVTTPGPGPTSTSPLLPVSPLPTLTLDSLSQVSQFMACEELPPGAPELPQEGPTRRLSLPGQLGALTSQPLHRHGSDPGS

[10] = molecular target: Beta-1 adrenergic receptor (Homo sapiens, UniProt P08588); assay: Binding affinity to beta-1 adrenoceptor
Sequence of Beta-1 adrenergic receptor (P08588 whole entry): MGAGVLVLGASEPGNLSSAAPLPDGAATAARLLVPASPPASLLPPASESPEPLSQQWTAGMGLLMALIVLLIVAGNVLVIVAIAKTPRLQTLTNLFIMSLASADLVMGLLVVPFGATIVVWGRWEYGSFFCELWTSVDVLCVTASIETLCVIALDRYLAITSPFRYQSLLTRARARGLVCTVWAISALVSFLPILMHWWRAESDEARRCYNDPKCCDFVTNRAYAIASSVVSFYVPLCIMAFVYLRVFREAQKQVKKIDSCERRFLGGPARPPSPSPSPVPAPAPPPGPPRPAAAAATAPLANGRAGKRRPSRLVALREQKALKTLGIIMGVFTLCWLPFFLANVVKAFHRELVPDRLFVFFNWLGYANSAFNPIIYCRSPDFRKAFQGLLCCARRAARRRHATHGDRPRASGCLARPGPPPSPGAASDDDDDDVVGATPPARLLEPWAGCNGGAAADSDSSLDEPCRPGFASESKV

[11] = Tmax in human; type: ADME, organism-based; details: in vivo
[12] = Clearance in women; type: ADME, organism-based; details: female, human, in vivo
[13] = Clearance in men; type: ADME, organism-based; details: male, human, in vivo
[14] = Volume of distribution in human; type: ADME, organism-based; details: in vivo
[15] = tested on: Rattus norvegicus; assay: Increase in plasma parathyroid hormone level in normal conscious rat at 10 umol/kg, iv by immunoradiometric assay; type: functional, organism-based
Summary of the method: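 Normal conscious rats were given a single iv injection of 10 µmol/kg. Plasma PTH was measured over time by rat PTH(1-34) immunoradiometric assay, n = 6/group, mean ± SE.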

[16] = Oral bioavailability in rat; type: ADME, organism-based; details: in vivo
[17] = organism: Rattus norvegicus; assay: Clearance in rat; type: ADME, organism-based; details: in vivo
[18] = Half life in rat; type: ADME, organism-based; details: in vivo
[19] = Volume of distribution in rat; type: ADME, organism-based; details: in vivo
[20] = Increase in parathyroid hormone release in bovine parathyroid cells; type: functional, cell-based; details: Bos taurus
[21] = tested on: Rattus norvegicus; assay: Increase of new bone formation in ovariectomized postmenopausal osteoporosis Sprague-Dawley rat model at 100 umol/kg, po for 5 weeks; type: functional, organism-based
[22] = tested on: Rattus norvegicus; assay: Increase of resorption of old bone in ovariectomized postmenopausal osteoporosis Sprague-Dawley rat model at 100 umol/kg, po for 5 weeks; type: functional, organism-based
[23] = tested on: Rattus norvegicus; assay: Effect on net increase in bone mass in ovariectomized postmenopausal osteoporosis Sprague-Dawley rat model at 100 umol/kg, po for 5 weeks; type: functional, organism-based
[24] = tested on: Rattus norvegicus; assay: Increase of bone mass in ovariectomized postmenopausal osteoporosis Sprague-Dawley rat model at 5 ug/kg, po for 5 weeks; type: functional, organism-based
[25] = tested on: Rattus norvegicus; assay: Increase of bone mass in 17-beta-estradiol-treated ovariectomized postmenopausal osteoporosis Sprague-Dawley rat model at 100 umol/kg, po for 5 weeks; type: functional, organism-based

COc1ccc(CC(C)(C)NC[C@@H](O)COc2cccc(Cl)c2Cl)cc1
IC50 [1]: 38 nM | IC50 [2]: 68 nM | EC50 [3]: Not Active | IC50 [4]: 300 nM

COc1ccc(CC(C)NCC(O)COc2ccccc2)cc1 (racemic)
IC50 [1]: > 100000 nM | IC50 [2]: > 10000 nM

COc1ccc(CC(C)(C)NCC(O)COC(C)C)cc1 (racemic)
IC50 [1]: 6400 nM | IC50 [2]: 10000 nM

COc1ccc(CC(C)(C)NCC(O)COc2ccccc2)cc1 (racemic)
IC50 [1]: 2300 nM | IC50 [2]: 2300 nM

COc1ccc(CC(C)(C)NC[C@H](O)COc2cccc3[nH]c(=O)[nH]c23)cc1
IC50 [1]: 11000 nM | IC50 [2]: 31800 nM | IC50 [5]: 1200 nM | IC50 [6]: 61 nM | IC50 [7]: 600 nM | IC50 [8]: 1260 nM | IC50 [9]: 11800 nM | EC50 ([3]; read-out: EC50): 7 nM | IC50 [4]: 1.3 nM | EC50 ([10]; read-out: EC50): 3 nM

COc1ccc(CC(C)(C)NCC(O)COc2ccccc2C#N)cc1 (racemic)
IC50 [1]: 45 nM | IC50 [2]: 140 nM | IC50 [5]: 300 nM | IC50 [6]: 21 nM | IC50 [7]: 300 nM | IC50 [8]: 36 nM | EC50 ([3]; read-out: EC50): 20 nM | IC50 [4]: 21 nM | EC50 [10]: Not Active

CCCCOCC(O)CNC(C)(C)Cc1ccc(OC)cc1 (racemic)
IC50 [1]: 2200 nM | IC50 [2]: 3200 nM

COc1ccc(CC(C)(C)NCCCOc2cccc(Cl)c2Cl)cc1
IC50 [1]: 2500 nM | IC50 [2]: 930 nM

CC[C@H](C)[C@H](NC(=O)[C@H](CCC(=O)O)NC(=O)[C@H](CO)NC(=O)[C@@H](NC(=O)[C@@H](N)CO)C(C)C)C(=O)N[C@@H](CCC(N)=O)C(=O)N[C@@H](CC(C)C)C(=O)N[C@@H](CCSC)C(=O)N[C@@H](Cc1cnc[nH]1)C(=O)N[C@@H](CC(N)=O)C(=O)N[C@@H](CC(C)C)C(=O)NCC(=O)N[C@@H](CCCCN)C(=O)N[C@@H](Cc1cnc[nH]1)C(=O)N[C@@H](CC(C)C)C(=O)N[C@@H](CC(N)=O)C(=O)N[C@@H](CO)C(=O)N[C@@H](CCSC)C(=O)N[C@@H](CCC(=O)O)C(=O)N[C@@H](CCCN=C(N)N)C(=O)N[C@H](C(=O)N[C@@H](CCC(=O)O)C(=O)N[C@@H](Cc1c[nH]c2ccccc12)C(=O)N[C@@H](CC(C)C)C(=O)N[C@@H](CCCN=C(N)N)C(=O)N[C@@H](CCCCN)C(=O)N[C@@H](CCCCN)C(=O)N[C@@H](CC(C)C)C(=O)N[C@@H](CCC(N)=O)C(=O)N[C@@H](CC(=O)O)C(=O)N[C@H](C(=O)N[C@@H](Cc1cnc[nH]1)C(=O)N[C@@H](CC(N)=O)C(=O)N[C@@H](Cc1ccccc1)C(=O)O)C(C)C)C(C)C [TERIPARATIDE]
Tmax [11]: ≤ 0.5 h | clearance [12]: 1030 mL/min | clearance [13]: 1570 mL/min | Vd [14]: 0.12 L/kg

COc1ccc(CC(C)(C)NCC(O)COc2cccc(Cl)c2Cl)cc1 (racemic)
IC50 [1]: 45 nM | IC50 [2]: 200 nM | EC50 ([3]; read-out: EC50): 200 nM | IC50 [4]: 21 nM

COc1ccc(CC(C)(C)NCC(O)COc2cccc(Cl)c2C#N)cc1 (racemic)
IC50 [1]: 38 nM | IC50 [2]: 70 nM | IC50 [5]: 1100 nM | IC50 [6]: 34 nM | IC50 [7]: 1000 nM | IC50 [8]: 76 nM | IC50 [9]: 3600 nM | EC50 [3]: Not Active | IC50 [4]: 23 nM | EC50 [10]: Not Active

CCCOCC(O)CNC(C)(C)Cc1ccc(OC)cc1 (racemic)
IC50 [1]: 16000 nM | IC50 [2]: 7000 nM

COc1ccc(CC(C)(C)NCC(O)COc2ccc3ccccc3c2)cc1 (racemic)
IC50 [1]: 1400 nM | IC50 [2]: 1300 nM

COc1ccc(CC(C)(C)NCC(O)COc2cccc(Cl)c2)cc1 (racemic)
IC50 [1]: 470 nM | IC50 [2]: 1000 nM

COc1ccc(CCC(C)(C)NCC(O)COc2ccccc2)cc1 (racemic)
IC50 [1]: 13000 nM | IC50 [2]: 2780 nM

COc1ccc(CC(C)(C)NCC(COc2cccc(Cl)c2Cl)OC)cc1 (racemic)
IC50 [1]: > 3000 nM | IC50 [2]: 950 nM

COc1ccc(CCNCC(O)COc2ccccc2)cc1 (racemic)
IC50 [1]: > 100000 nM | IC50 [2]: > 10000 nM

COc1ccc(CC(C)(C)N(C)CC(O)COc2cccc(Cl)c2Cl)cc1 (racemic)
IC50 [1]: > 3000 nM | IC50 [2]: 2300 nM

CC(C)(Cc1ccccc1)NCC(O)COc1ccccc1 (racemic)
IC50 [1]: 2300 nM

COc1ccc(CC(C)(C)NCC(O)COc2ccccc2Cl)cc1 (racemic)
IC50 [1]: 490 nM | IC50 [2]: 1000 nM

COc1ccc(CC(C)(C)NC[C@H](O)COc2cccc(Cl)c2Cl)cc1
IC50 [1]: 340 nM | IC50 [2]: 300 nM | EC50 ([3]; read-out: EC50): 200 nM | IC50 [4]: 1 nM

COc1ccc(C(C)(C)NCC(O)COc2ccccc2)cc1 (racemic)
IC50 [1]: > 100000 nM | IC50 [2]: > 10000 nM

COc1ccc(C(C)(C)CNCC(O)COc2ccccc2)cc1 (racemic)
IC50 [1]: > 100000 nM | IC50 [2]: > 10000 nM

COc1ccc(CC(C)(C)NCC(O)COc2ccccc2OC)cc1 (racemic)
IC50 [1]: 15600 nM | IC50 [2]: 3500 nM

CC(C)(Cc1ccc2ccccc2c1)NC[C@@H](O)COc1cccc(Cl)c1C#N.Cl
IC50 [1]: 43 nM | IC50 [2]: 3 nM | IC50 [5]: 200 nM | IC50 [6]: 2 nM | IC50 [7]: 200 nM | IC50 [8]: 45 nM | IC50 [9]: 3000 nM | Activity [15]: Active | bioavailability [16]: 11% | clearance [17]: 74 mL/min/kg | half-life [18]: 2 h | Vd [19]: 11 L/kg | EC50 [20]: 41 nM | Activity [21]: Active | Activity [22]: Active | Activity [23]: Active | Activity [24]: Active | Activity [25]: Active | EC50 [3]: Not Active | IC50 [4]: 4300 nM | EC50 [10]: Not Active
